Results taken from ChEMBL document CHEMBL1156957, “Synthesis, antitubulin, and antiproliferative SAR of analogues of 2-methoxyestradiol-3,17-O,O-bis-sulfamate” (J Med Chem, 2010).

Tests used:
DU-145 = experiment: Antiproliferative activity against human DU145 cells after 96 hrs by WST-1 assay; format: functional; conditions: DU-145, 96 h
Procedure, shortened: (§1)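 DU-145 and MDA-MB-231 cells kept in RPMI-1640 with 10% FBS, penicillin and streptomycin at 37 °C, 5% CO2. Seeded at 5000 cells/well and exposed to 10^-9–10^-4 M compound or vehicle for 96 h. Live cells counted by WST-1. Viability taken as percent of mean control and GI50 derived. Triplicate experiments.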

[1] = Inhibition of bovine brain tubulin assembly assessed as decrease in turbidity after 20 mins; design: species or system Bos taurus
Procedure, shortened: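 Bovine brain tubulin at 1.0 mg/mL (10 μM) preincubated 15 min at 30 °C with varying compound concentrations, no GTP. Chilled on ice, then GTP added (0.4 mM final). Baseline taken at 0 °C, then rapid jump to 30 °C and turbidity rise followed spectrophotometrically for 20 min. IC50 is the concentration halving the turbidity increase.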

Bos taurus = species on record: Bos taurus; experiment: Displacement of [3H]colchicine from bovine brain tubulin at 5 uM after 10 mins
MDA-MB-231 = experiment: Antiproliferative activity against human MDA-MB-231 cells after 96 hrs by WST-1 assay; format: functional; conditions: MDA-MB-231, 96 h; procedure, shortened: as §1
UACC-62 = experiment: Antiproliferative activity against human UACC62 cells after 96 hrs by WST-1 assay; format: functional; conditions: UACC-62, 96 h
SF-539 = experiment: Antiproliferative activity against human SF539 cells after 96 hrs by WST-1 assay; format: functional; conditions: SF-539, 96 h
OVCAR-3 = experiment: Antiproliferative activity against human OVCAR-3 cells after 96 hrs by WST-1 assay; format: functional; conditions: OVCAR-3, 96 h
HCT-116 = experiment: Antiproliferative activity against human HCT116 cells after 96 hrs by WST-1 assay; format: functional; conditions: HCT-116, 96 h
HOP-62 = experiment: Antiproliferative activity against human HOP62 cells after 96 hrs by WST-1 assay; format: functional; conditions: HOP-62, 96 h
SN12C = experiment: Antiproliferative activity against human SN12C cells after 96 hrs by WST-1 assay; format: functional
MCF7 = experiment: Antiproliferative activity against human MCF7 cells after 96 hrs by WST-1 assay; format: functional; conditions: MCF7, 96 h

SMILES	GI50 (DU-145) [nM]	IC50 [1] [nM]	inhibition (Bos taurus) [%]	GI50 (MDA-MB-231) [nM]	GI50 (UACC-62) [nM]	GI50 (SF-539) [nM]	GI50 (OVCAR-3) [nM]	GI50 (HCT-116) [nM]	GI50 (HOP-62) [nM]	GI50 (SN12C) [nM]	GI50 (MCF7) [nM]
CCc1cc2c(cc1OS(N)(=O)=O)CC[C@@H]1[C@@H]2CC[C@@]2(C)[C@H]1CC[C@@H]2S(C)(=O)=O	110	3600	28	230	–	–	–	–	–	–	–
COc1cc2c(cc1O)CC[C@@H]1[C@@H]2CC[C@]2(C)[C@@H](CC#N)CC[C@@H]12	490	–	–	120	–	–	–	–	–	–	–
CCc1cc2c(cc1OS(N)(=O)=O)CC[C@@H]1[C@@H]2CC[C@]2(C)[C@@H](CS(C)(=O)=O)CC[C@@H]12	190	2100	37	230	10700	< 10	< 10	< 10	< 10	< 10	–
COc1cc2c(cc1OS(N)(=O)=O)CC[C@@H]1[C@@H]2CC[C@]2(C)[C@@H](CC#N)CC[C@@H]12	62	1300	78	71	–	–	–	–	–	–	–
COc1cc2c(cc1OS(N)(=O)=O)CC[C@@H]1[C@@H]2CC[C@]2(C)[C@@H](OS(N)(=O)=O)CC[C@@H]12	–	2200	28	–	< 10	36	< 10	45	51	–	–
CCc1cc2c(cc1OS(N)(=O)=O)CC[C@@H]1[C@@H]2CC[C@]2(C)[C@@H](CC#N)CC[C@@H]12	54	–	–	141	–	–	–	–	–	–	–
CCc1cc2c(cc1O)CC[C@@H]1[C@@H]2CC[C@]2(C)[C@@H](NS(N)(=O)=O)CC[C@@H]12	> 100000	–	–	–	–	–	–	–	–	–	–
CCc1cc2c(cc1O)CC[C@@H]1[C@@H]2CC[C@]2(C)[C@@H](N)CC[C@@H]12	60800	–	–	–	–	–	–	–	–	–	–
CCc1cc2c(cc1O)CC[C@@H]1[C@@H]2CC[C@@]2(C)[C@H]1CC[C@@H]2S(C)(=O)=O	> 100000	–	–	> 100000	–	–	–	–	–	–	–
CCc1cc2c(cc1O)CC[C@@H]1[C@@H]2CC[C@]2(C)[C@@H](NS(C)(=O)=O)CC[C@@H]12	> 100000	–	–	–	–	–	–	–	–	–	–
CCc1cc2c(cc1OS(N)(=O)=O)CC[C@@H]1[C@@H]2CC[C@]2(C)[C@@H](CN(C)C)CC[C@@H]12	3050	–	–	4030	11700	12600	12600	9100	13500	18200	–
COc1cc2c(cc1OS(=O)(=O)N(C)C)CC[C@@H]1[C@@H]2CC[C@]2(C)C(=O)CC[C@@H]12	–	> 40000	–	–	–	–	–	–	–	–	> 10000
COc1cc2c(cc1O)CC[C@@H]1[C@@H]2CC[C@]2(C)[C@@H](NS(C)(=O)=O)CC[C@@H]12	> 100000	–	–	–	> 100000	> 100000	> 100000	60300	> 100000	> 100000	–
COc1cc2c(cc1O)CC[C@@H]1[C@@H]2CC[C@]2(C)C(OS(N)(=O)=O)CC[C@@H]12 (some centres undefined)	–	> 40000	–	–	–	–	–	–	–	–	–
COc1cc2c(cc1OS(N)(=O)=O)CC[C@@H]1[C@@H]2CC[C@]2(C)[C@@H](NS(N)(=O)=O)CC[C@@H]12	6130	–	–	5600	–	–	–	–	–	–	–
CCc1cc2c(cc1OS(N)(=O)=O)CC[C@@H]1[C@@H]2CC[C@]2(C)[C@@H](CCN(C)C)CC[C@@H]12	3540	–	–	2960	–	–	–	–	–	–	–
COc1cc2c(cc1OCc1ccccc1)CC[C@@H]1[C@@H]2CC[C@]2(C)[C@@H](OS(C)(=O)=O)CC[C@@H]12	–	–	–	–	14400	4600	2900	5900	6900	19900	–

SMILES	GI50 (DU-145) [nM]	IC50 [1] [nM]	inhibition (Bos taurus) [%]	GI50 (MDA-MB-231) [nM]	GI50 (UACC-62) [nM]	GI50 (SF-539) [nM]	GI50 (OVCAR-3) [nM]	GI50 (HCT-116) [nM]	GI50 (HOP-62) [nM]	GI50 (SN12C) [nM]	GI50 (MCF7) [nM]
COc1cc2c(cc1OS(N)(=O)=O)CC[C@@H]1[C@@H]2CC[C@]2(C)C(=O)CC[C@@H]12	460	3300	22	120	–	–	–	–	–	–	–
COc1cc2c(cc1O)CC[C@@H]1[C@@H]2CC[C@]2(C)[C@@H](NS(N)(=O)=O)CC[C@@H]12	58600	–	–	–	–	–	–	–	–	–	–
COc1cc2c(cc1OS(N)(=O)=O)CC[C@@H]1[C@@H]2CC[C@]2(C)[C@@H](NS(C)(=O)=O)CC[C@@H]12	9900	–	–	5200	7100	3200	3500	5600	9600	23400	–
CCc1cc2c(cc1O)CC[C@@H]1[C@@H]2CC[C@]2(C)[C@@H](OS(C)(=O)=O)CC[C@@H]12	5580	–	–	–	–	–	–	–	–	–	–
COc1cc2c(cc1OS(N)(=O)=O)CC[C@@H]1[C@@H]2CC[C@]2(C)[C@@H](OS(C)(=O)=O)CC[C@@H]12	520	–	–	230	650	340	540	780	1170	3100	–
CCc1cc2c(cc1OS(N)(=O)=O)CC[C@@H]1[C@@H]2CC[C@]2(C)[C@@H](OS(C)(=O)=O)CC[C@@H]12	570	1600	49	200	< 10	< 10	< 10	< 10	< 10	< 10	–
CCc1cc2c(cc1O)CC[C@@H]1[C@@H]2CC[C@]2(C)[C@@H](C[N+](=O)[O-])CC[C@@H]12	12200	–	–	10400	–	–	–	–	–	–	–
COc1cc2c(cc1O)CC[C@@H]1[C@@H]2CC[C@]2(C)[C@@H](N)CC[C@@H]12	2640	–	–	3560	–	–	–	–	–	–	–
CCc1cc2c(cc1OS(N)(=O)=O)CC[C@@H]1[C@@H]2CC[C@]2(C)[C@@H](NS(C)(=O)=O)CC[C@@H]12	840	–	–	3520	5890	470	710	4370	4170	6920	–
COc1cc2c(cc1O)CC[C@@H]1[C@@H]2CC[C@]2(C)[C@@H](OS(C)(=O)=O)CC[C@@H]12	4200	–	–	2370	–	–	–	–	–	–	–
CCc1cc2c(cc1OS(N)(=O)=O)CC[C@@H]1[C@@H]2CC[C@]2(C)[C@@H](OS(N)(=O)=O)CC[C@@H]12	–	1300	45	–	< 10	< 10	< 10	–	< 10	28	–
Cc1cc2c(cc1OS(N)(=O)=O)CC[C@@H]1[C@@H]2CC[C@]2(C)C(OS(N)(=O)=O)CC[C@@H]12 (some centres undefined)	380	1300	46	–	–	–	–	–	–	–	–
CCCc1cc2c(cc1OS(N)(=O)=O)CC[C@@H]1[C@@H]2CC[C@]2(C)C(OS(N)(=O)=O)CC[C@@H]12 (some centres undefined)	3400	20000	–	–	–	–	–	–	–	–	–
CCc1cc2c(cc1O)CC[C@@H]1[C@@H]2CC[C@]2(C)[C@@H](CN(C)C)CC[C@@H]12	10100	–	–	9500	18600	16200	39800	11500	21400	43700	–
CCc1cc2c(cc1OS(N)(=O)=O)CC[C@@H]1[C@@H]2CC[C@]2(C)[C@@H](C[N+](=O)[O-])CC[C@@H]12	140	1700	74	170	63	21	25	41	31	66	–
CCc1cc2c(cc1O)CC[C@@H]1[C@@H]2CC[C@]2(C)[C@@H](CCN(C)C)CC[C@@H]12	7960	–	–	4740	–	–	–	–	–	–	–
COc1cc2c(cc1O)CC[C@@H]1[C@@H]2CC[C@]2(C)[C@@H](O)CC[C@@H]12 [2-METHOXYESTRADIOL]	1220	7000	17	–	360	320	210	470	700	950	–
